Screening results from PubChem.
m5-HT2A agonist = mouse Htr2a agonists via beta-arrestin recruitment, primary screen, cell-based, luminescence | 5-hydroxytryptamine receptor 2A (Mus musculus), P35363 | CHO-K1 mHTR2A beta-arrestin complementation; percent of 30 µM serotonin response | activation, % at 7.6 µM | 360,000 tested, 0.66% active;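 active = activation above a run cutoff, the mean activation of all tested compounds plus 3 SD, cut at about 14% in these data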
Target sequence (P35363 whole entry, looked up): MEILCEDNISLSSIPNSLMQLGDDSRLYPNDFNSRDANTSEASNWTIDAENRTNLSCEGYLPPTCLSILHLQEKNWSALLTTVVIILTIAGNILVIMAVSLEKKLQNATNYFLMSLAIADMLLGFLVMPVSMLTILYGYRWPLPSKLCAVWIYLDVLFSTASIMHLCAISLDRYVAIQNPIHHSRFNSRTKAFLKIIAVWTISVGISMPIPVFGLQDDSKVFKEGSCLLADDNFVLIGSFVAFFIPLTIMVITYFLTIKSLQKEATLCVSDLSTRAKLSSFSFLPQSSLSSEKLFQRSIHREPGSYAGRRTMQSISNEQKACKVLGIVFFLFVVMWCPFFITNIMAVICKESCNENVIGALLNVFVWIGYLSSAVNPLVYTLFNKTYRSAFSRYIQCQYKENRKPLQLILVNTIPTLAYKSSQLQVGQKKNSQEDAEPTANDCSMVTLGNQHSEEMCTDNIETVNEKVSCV
ANO1 block = TMEM16A chloride channel inhibitors, primary screen, cell-based, HTS | Anoctamin-1 (Mus musculus), Q8BHY3 | HEK293 TMEM16A/YFP iodide influx fluorescence, ionomycin | normalized B-score (activity score, 25-100; higher = stronger inhibition) at 10 µM | 310,000 tested, 1.2% active | AID 588511, 2011;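 active = ratio plate-corrected score three or more library SD toward inhibition, starting fluorescence score within five deviations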;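 also: score derived from kinetic fluorescence span divided by baseline fluorescence per well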
MC4R antag cAMP = MC4R antagonists of cAMP signaling, primary screen, cell-based, TR-FRET, antagonist arm of biased-ligand search | inhibition, % at 6.5 µM | Melanocortin receptor 4 (Homo sapiens), P32245 | MC4R-expressing cells, MTII-stimulated cAMP, LANCE TR-FRET | 360,000 tested, 0.48% active | AID 540295, 2011;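 active = inhibition above its plate's cutoff, the mean of tested wells on that plate plus 3 SD, cut at about 29% in these data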
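Material: U2OS-MC4R stable cell line | Reagent: Melanotan II challenge after compound preincubation | Doses: One concentration, 6.5 µM nominal | Incubation: 30-min compound preincubation, 1-h Melanotan II challenge, 1-h detection, room temperature | Signal: TR-FRET cAMP assay | Replicates: One well per compound, no replicates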
MC4R ag barr = MC4R agonists recruiting beta-arrestin, primary screen, cell-based, luminescence, agonist arm of biased-ligand search | Melanocortin receptor 4 (Homo sapiens), P32245 | U2OS MC4R beta-arrestin complementation; percent of melanotan II response, DMSO zero | activation, % at 8.9 µM | 360,000 tested, 0.98% active;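 active = activation above a per-plate cutoff, the mean activation of sample wells on that plate plus 3 SD, cut at about 8% in these data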
beta cell repl = inducers of MIN6 beta-cell proliferation, primary screen, ATP luminescence, uHTS; 330,000 tested, 0.29% active; MIN6 cells proliferation, ATPlite luminescence, 48 h; cells starved in 0.2% serum; 100% = growth in 10% serum; AID 2380, 2010; proliferation, % at 10 µM;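 active = compounds whose signal lies at least 3.5 SD above the mean of all wells on their plate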
ANO1 activ = TMEM16A chloride channel activators or potentiators, primary screen, cell-based, HTS. 340,000 tested, 0.3% active. B-score at 10 µM. Anoctamin-1 (Mus musculus), Q8BHY3. AID 623877, 2012. HEK293 TMEM16A/YFP-H148Q/I152L, iodide quench fluorescence; active compounds read low;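 active = fluorescence-ratio B-score plate-corrected deviation score at least 3 library SD below zero, with starting fluorescence score within 5 deviations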;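 also: channel opened by trigger with iodide after compound preincubation; score built on the fluorescence ratio of max minus min over baseline; more negative score means more quench and so TMEM16A activation or potentiation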
MOR ag counter = OPRM1 agonists via beta-arrestin recruitment, confirmation, counter-screen for mouse HTR2A agonist project, cell-based, luminescence, single concentration | shares compounds with m5-HT2A agonist | U2OS OPRM1 beta-arrestin PathHunter; DMSO 0%, DAMGO 9.3 µM 100% | activation, % at 9.3 µM | 2,300 tested, 5.3% active;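 active = mean activation above the mean of DMSO-only wells plus 3 SD, cut at about 0.5% in these data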
HTR2A ag conf = mouse HTR2A agonists, beta-arrestin recruitment, confirmation, cell-based, luminescence, CHO-K1 PathHunter, triplicate. shares compounds with m5-HT2A agonist. DMSO 0%, 30 µM serotonin 100%. activation, % at 7.6 µM. 2,300 tested, 19% active. AID 624381, 2012;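 active = mean activation across triplicates above the hit threshold derived in the original primary screen, cut at about 15% in these data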
Of the large screens only hits and unclear results are named; the others gave an inactive call (follow-up assays come after a bar, where shown). An excerpt weighted towards active compounds, which were near 3.4% of everything screened.

O=C1NC[C@H](Cc2ccccc2)N(C[C@@H]2CCCN2C[C@H](Cc2ccc(O)cc2)N2C[C@H](Cc3ccccc3)N(CCc3ccccc3)C(=O)C2=O)C1=O	none (no result: ANO1 block, MC4R antag cAMP, MC4R ag barr, beta cell repl, ANO1 activ)
COc1ccccc1-c1csc(C(C)(O)c2cccc(F)c2)n1 (centres undefined)	none (no result: ANO1 block, beta cell repl, ANO1 activ)
Cc1ccc(F)cc1-c1nc(NCC2CC2)nc2ccsc12	m5-HT2A agonist 16 (no result: ANO1 block, beta cell repl, ANO1 activ) | MOR ag counter inactive | HTR2A ag conf inactive
Cc1cc2oc(=O)cc(Cn3ccnc3)c2cc1Cl	m5-HT2A agonist 26 | MOR ag counter inactive | HTR2A ag conf inactive
Cc1ccc(S(=O)(=O)NCC(C)n2cncn2)cc1C (centres undefined)	none
c1ccc(CN2CCN(CCCNc3ccc4nnc(-c5ccccc5)n4n3)CC2)cc1	none
CN1CCC(N(C)C(=O)c2ccc(Cl)c(S(=O)(=O)Nc3cc(Cl)ccc3Cl)c2)CC1	none (no result: ANO1 block)
CCOc1ccccc1N(CC(=O)NCCSc1ccccn1)S(=O)(=O)c1ccccc1	none
CCOCCC(=O)Nc1ccc2c(c1)c(=O)n(C)n2C/C=C/c1ccccc1	none (no result: ANO1 block, beta cell repl, ANO1 activ)
O=C(Nc1cccc(S(=O)(=O)C(F)(F)F)c1)[C@H]1C[C@H](O)[C@@H](CO)O1	none (no result: ANO1 block, beta cell repl, ANO1 activ)
CCc1ccccc1NC(=O)CN(C)C(=O)COC(=O)c1ccco1	none (no result: ANO1 block)
COc1cccc(OCC(O)CN2CCN(c3ccccn3)CC2)c1 (centres undefined)	m5-HT2A agonist 33.1 | MOR ag counter inactive | HTR2A ag conf 83.8
CCOC(=O)C(C(=O)Nc1cccc(C)n1)C1CCCCC1 (centres undefined)	m5-HT2A agonist 14.4 | MOR ag counter inactive | HTR2A ag conf inactive
CN=c1scc(-c2cccs2)n1/N=C/c1ccc(O)c(O)c1O	none
O=C(NC1CCCC1)C(C1CC1)n1c(-c2ccnc3ccccc23)nc2ccccc21 (centres undefined)	none (no result: ANO1 block, MC4R antag cAMP, MC4R ag barr, beta cell repl, ANO1 activ)
CC(=O)c1ccc(NC(=O)CCNS(=O)(=O)c2cccc3nonc23)cc1	m5-HT2A agonist 36.1 | MOR ag counter inactive | HTR2A ag conf inactive
CCN1C(=O)C(=O)N(CC(=O)Nc2ccccc2OC(F)F)C1=O	none (no result: ANO1 block)
CCn1c(=O)c2cc(C(=O)N(C)c3cc(C)ccc3OC)sc2c2ccccc21	none
COc1ccc(OCC(=O)N/N=C/c2cccn2-c2cccc(C(=O)O)c2)cc1	none (no result: ANO1 block)
O=C(c1ccc(CNS(=O)(=O)c2ccc(Br)cc2)cc1)N1CCCCCC1	none
CCCc1[nH]nc2c1C(C1CCCCC1)C(C#N)=C(N)O2 (centres undefined)	none
COc1ccc(/C(O)=C2/C(=O)C(=O)N(CCCN3CCOCC3)C2c2ccc(C(C)C)cc2)cc1 (centres undefined)	m5-HT2A agonist 15 | MOR ag counter inactive | HTR2A ag conf inactive
O=C(Nc1ccc(Cl)cc1)Nc1nc(-c2ccccc2O)cs1	m5-HT2A agonist 14.4 | MOR ag counter inactive | HTR2A ag conf inactive
COc1ccc(/C=C/C(=O)Nc2nonc2NC(C)=O)cc1	m5-HT2A agonist 25 | MOR ag counter inactive | HTR2A ag conf inactive
CC(COc1ccccc1)N1CCC(CO)(Cc2ccccc2)CC1 (centres undefined)	m5-HT2A agonist 29.1 | MOR ag counter inactive | HTR2A ag conf 72.5
O=C(CSc1nc2ccc(Nc3nc(N4CCOCC4)nc(N4CCOCC4)n3)cc2s1)Nc1ccccc1F	m5-HT2A agonist 15.5 | MOR ag counter inactive | HTR2A ag conf inactive
O=C(NCc1ccc(F)cc1)c1cc(C2CCCCN2C(=O)c2ccc(Cl)cc2)on1 (centres undefined)	m5-HT2A agonist 15 (no result: ANO1 block, beta cell repl, ANO1 activ) | MOR ag counter inactive | HTR2A ag conf inactive
Nn1c(Cc2cccc3ccccc23)n[nH]c1=S	none
CC(Oc1ccc(F)cc1)C(=O)Nc1cc(S(=O)(=O)N2CCOCC2)ccc1N1CCCCC1 (centres undefined)	none
Cn1c(NCc2ccccc2Cl)nc2ccccc21	m5-HT2A agonist 19.8 | MOR ag counter inactive | HTR2A ag conf inactive
O=C(NCC1CCCN(C2Cc3ccccc3C2)C1)c1cccs1 (centres undefined)	m5-HT2A agonist 19 | MOR ag counter inactive | HTR2A ag conf 15
CN(CCOc1ccc(Cl)cc1)C(=O)c1cc(S(=O)(=O)N2CCOCC2)ccc1N1CCCC1	m5-HT2A agonist 19.3 (no result: ANO1 block) | MOR ag counter inactive | HTR2A ag conf inactive
COc1ccc2[nH]c(C)c(CCNC(=S)Nc3ccccc3C)c2c1	m5-HT2A agonist 16 | MOR ag counter inactive | HTR2A ag conf inactive
Cc1ccc(S(=O)(=O)NC(=O)Nc2ccc(F)c(F)c2)cc1	none
COCCCNC(=O)c1csc([C@H]2C[C@H](O)[C@@H](CO)O2)n1	m5-HT2A agonist 18.6 (no result: ANO1 block, beta cell repl, ANO1 activ) | MOR ag counter inactive | HTR2A ag conf inactive
COc1ccc(NC(=O)c2c(OC)cccc2OC)c(OC)c1	none
C=C(C)c1cccc(C(C)(C)NC(=O)Nc2ccc(C)cn2)c1	m5-HT2A agonist 15 | MOR ag counter inactive | HTR2A ag conf 32
COc1ccc(-n2nc(C(=O)NCC(=O)N3CCC(C)CC3)c3ccccc3c2=O)cc1	m5-HT2A agonist 14.8 | MOR ag counter inactive | HTR2A ag conf inactive
O=C(CCSc1nc(-c2ccc3c(c2)OCO3)cc(C(F)(F)F)n1)NCc1ccccc1	none
COc1ccc(Br)c(C(=O)OCC(=O)NC2CCCCCCC2)c1	none (no result: ANO1 block, beta cell repl, ANO1 activ)
CC(C)(C)OC(=O)NCCc1nnc(SCc2c(Cl)cccc2Cl)o1	m5-HT2A agonist 15 | MOR ag counter inactive | HTR2A ag conf inactive
O=C(CCc1ccccc1)N1CCN(c2ccccc2F)CC1	none
CN(C)C(=O)CCc1ccc2c3c([nH]c2c1)[C@]1(C)[C@@H](C(=O)N2CCOCC2)C[C@H](CC(=O)NCc2cccc(C(F)(F)F)c2)C(=O)N1CC3	m5-HT2A agonist 15 (no result: ANO1 block, beta cell repl, ANO1 activ) | MOR ag counter inactive | HTR2A ag conf inactive
